Test results: ChEMBL document CHEMBL4004789, “Isochromans and Related Constituents from the Endophytic Fungus Annulohypoxylon truncatum of Zizania caduciflora and Their Anti-Inflammatory Effects” (J Nat Prod, 2017)
The source made the active and inactive calls. No cut-off for these calls is given here.

What was measured:
[1] = Cytotoxicity against C57BL/6 mouse BMDC at 50 uM after 24 hrs by CCK8 assay; assay type: cell-based
How it was run: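 GM-CSF-derived C57BL/6 BMDCs were seeded at ~1 × 10⁴ cells/well and cultured overnight. Compound was added across a dose series for 24 h. CCK-8 reagent was then added for 1 h, and absorbance at 450 nm was read as viable cell number. Triplicate wells.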

[2] = Anti-inflammatory activity in C57BL/6 mouse BMDC assessed as inhibition of LPS-induced IL-6 production pretreated for 1 hr followed by LPS-stimulation after 18 hrs by ELISA; assay type: functional, cell-based
How it was run: (§1)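 BMDCs came from wild-type C57BL/6 bone marrow, cultured 6 days with GM-CSF-containing J558L supernatant in RPMI 1640 with 10% FBS; loosely adherent cells were used. Cells were plated at 1 × 10⁵/well and pretreated 1 h with compound at 2, 5, 10, 25 and 50 μM. Stimulation was 10 ng/mL S. minnesota LPS. Murine cytokine in 18 h supernatants was measured by ELISA. Mean + SD, ≥3 independent experiments in triplicate.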

[3] = Anti-inflammatory activity in C57BL/6 mouse BMDC assessed as inhibition of LPS-induced IL12 p40 production pretreated for 1 hr followed by LPS-stimulation after 18 hrs by ELISA; assay type: functional, cell-based; how it was run: as §1
[4] = Anti-inflammatory activity in C57BL/6 mouse BMDC assessed as inhibition of LPS-induced TNFalpha production pretreated for 1 hr followed by LPS-stimulation after 18 hrs by ELISA; assay type: functional, cell-based; how it was run: as §1
BMDC [5] = assay: Anti-inflammatory activity in C57BL/6 mouse BMDC assessed as inhibition of LPS-induced IL-6 production at 50 uM pretreated for 1 hr followed by LPS-stimulation after 18 hrs by ELISA; assay type: functional, cell-based
How it was run: (§2)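 Wild-type C57BL/6 mouse bone marrow cells were grown 6 days in RPMI 1640 with 10% FBS, 50 μM β-ME, 2 mM glutamine and 3% J558L supernatant (GM-CSF). Non-adherent DCs were plated at 1 × 10⁵/well and given compound at 50 μM for 1 h. They were then stimulated with 10 ng/mL Salmonella minnesota LPS. Supernatant cytokine was measured by ELISA at 18 h. Mean + SD, ≥3 independent experiments in triplicate.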

BMDC [6] = assay: Anti-inflammatory activity in C57BL/6 mouse BMDC assessed as inhibition of LPS-induced IL12 p40 production at 50 uM pretreated for 1 hr followed by LPS-stimulation after 18 hrs by ELISA; assay type: functional, cell-based; how it was run: as §2
BMDC [7] = assay: Anti-inflammatory activity in C57BL/6 mouse BMDC assessed as inhibition of LPS-induced TNFalpha production at 50 uM pretreated for 1 hr followed by LPS-stimulation after 18 hrs by ELISA; assay type: functional, cell-based; how it was run: as §2

Row | IC50 [2] | IC50 [3] | IC50 [4] | Compound | Activity [1] | inhibition (BMDC [5]) | inhibition (BMDC [6]) | inhibition (BMDC [7])
1 | 5.3 µM | 19.4 µM | 37.6 µM | C[C@@H]1CC2=C(CO1)C(=O)[C@](C)(O)[C@@H](O)C2 | Non-Toxic | Active | Active | Active
2 | > 100 µM | > 100 µM | > 100 µM | COc1cc2c(c(O)c1O)CO[C@H](C)[C@H]2O | Non-Toxic | – | – | –
3 | > 100 µM | > 100 µM | > 100 µM | COc1cc2c(c(O)c1OC)CO[C@H](C)C2 | Non-Toxic | – | – | –
4 | > 100 µM | > 100 µM | > 100 µM | COc1c(O)cc2c(c1O)CO[C@H](C)C2 | Non-Toxic | – | – | –
5 | > 100 µM | > 100 µM | > 100 µM | Cc1ccc2c(c1O)C(=O)O[C@H](C)C2 | Non-Toxic | – | – | –
6 | > 100 µM | > 100 µM | > 100 µM | C[C@@H]1Cc2cc(O)cc(O)c2CO1 | Non-Toxic | – | – | –
7 | > 100 µM | > 100 µM | > 100 µM | COc1c2c(cc(O)c1O[C@H]1O[C@H](CO)[C@@H](O)[C@H]1O)C[C@@H](C)OC2 | Non-Toxic | – | – | –
8 | > 100 µM | > 100 µM | > 100 µM | COc1cc2c(c(O)c1OC)CO[C@H](C)[C@H]2O | Non-Toxic | – | – | –

Row | Compound | IC50 [2] | IC50 [3] | IC50 [4] | Activity [1] | inhibition (BMDC [5]) | inhibition (BMDC [6]) | inhibition (BMDC [7])
9 | C[S+]([O-])c1ccc(-c2nc(-c3ccc(F)cc3)c(-c3ccncc3)[nH]2)cc1 (stereo not drawn) [SB-203580] | 3.5 µM | 5 µM | 7.2 µM | – | – | – | –
